Assay outcomes (PubChem)
proCasp7 act: counter-screen for procaspase-3 activators: activators of human procaspase-7; recombinant procaspase-7, Ac-DEVD-pNA absorbance 405 nm; D23A/D198A/D206A triple mutant, cannot self-cleave; scale: DMSO 0, 5 µM enzyme 100; P55210; 330,000 tested, 0.093% active; activation, % at 8.5 µM;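 active means percent activation above the screen-wide mean plus 3 SD, cut at about 25% in these data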
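Material: Procaspase-7 triple mutant (PC-7 D3A) | Quantity: 2 µM procaspase-7 mutant as dispensed | Reagent: DEVD-pNA substrate | Times: 1 h preincubation, 2 h reaction | Technique: 405 nm absorbance of p-nitroaniline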
LYPLA2 counter: blocks human lysophospholipase 2, a PME1 counter-screen | inhibition, % at 5.9 µM | 320,000 tested, 0.38% active | recombinant LYPLA2, FP-Rh probe fluorescence polarization | O95372 | AID 2177;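 active means inhibition above the screen-wide mean plus 3 SD, limit set per campaign, cut at about 26% in these data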;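 further: 0% = LYPLA2 with DMSO and 100% = wells lacking LYPLA2 enzyme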
Target sequence (O95372 whole entry, looked up): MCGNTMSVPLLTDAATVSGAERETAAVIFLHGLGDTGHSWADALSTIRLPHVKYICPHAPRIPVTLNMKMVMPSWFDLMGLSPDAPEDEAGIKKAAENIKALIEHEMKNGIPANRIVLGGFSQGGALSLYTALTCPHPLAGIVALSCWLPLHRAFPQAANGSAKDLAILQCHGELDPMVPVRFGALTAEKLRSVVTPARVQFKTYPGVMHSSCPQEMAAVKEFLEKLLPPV
PREPL inhibitor: inhibits the human prolyl oligopeptidase-like enzyme; recombinant PREPL, fluorescence polarization activity-based probe; Q4J6C6; inhibition, % at 5.96 µM; 320,000 tested, 0.68% active; AID 2751; in the data active means inhibition above about 43%;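 further: 0% = enzyme with DMSO and 100% = wells lacking enzyme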
LYPLA1 counter: counter-screen for PME1 inhibitors: inhibitors of human LYPLA1; recombinant LYPLA1, FP-Rh probe fluorescence polarization; O75608; 320,000 tested, 0.16% active; inhibition, % at 5.9 µM; AID 2174;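 active means inhibition above the mean of all tested compounds plus 3 SD, set per campaign, cut at about 14% in these data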;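 further: inhibitors block serine hydrolase probe labeling of LYPLA1 so polarization falls; 0% = enzyme with DMSO and 100% = wells lacking LYPLA1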
proCasp3 act: activators of human procaspase-3 | recombinant procaspase-3 D3A, Ac-DEVD-pNA absorbance 405 nm | 330,000 tested, 0.11% active | activation, % at 8.5 µM;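 active means activation above the mean of all tested compounds plus 3 SD, cut at about 21% in these data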;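 further: 0% = DMSO alone and 100% = DMSO wells spiked with extra 5 µM PC-3 D3A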
Target sequence (P42574 whole entry D9A/D28A/D175A): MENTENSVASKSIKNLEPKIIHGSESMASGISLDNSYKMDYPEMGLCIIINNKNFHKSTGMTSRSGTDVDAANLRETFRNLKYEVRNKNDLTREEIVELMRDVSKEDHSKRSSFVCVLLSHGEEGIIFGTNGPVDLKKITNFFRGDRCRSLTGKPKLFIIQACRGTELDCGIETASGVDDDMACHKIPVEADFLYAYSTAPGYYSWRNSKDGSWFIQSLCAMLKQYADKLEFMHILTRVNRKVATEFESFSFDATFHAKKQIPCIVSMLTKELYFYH
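Assay system – Procaspase-3 D3A mutant, all three cleavage aspartates alanine · Controls – DMSO-only low control, 5 µM PC-3 D3A high control · Schedule – 1 h compound preincubation, 2 h substrate hydrolysis at 25 °C · Signal – 405 nm absorbance of p-nitroaniline, reads at 0 and 120 min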
LYPLA2 confirm: counter-screen for PME1 inhibitors: confirmation of human LYPLA2 inhibitors. shares compounds with LYPLA2 counter. recombinant LYPLA2, FP-Rh probe fluorescence polarization. inhibition, % at 5.9 µM. 1,100 tested, 72% active. AID 2232;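 active means mean inhibition across replicates above the hit cutoff set in the primary screen, cut at about 26% in these data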;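 further: blocked labeling of the enzyme by serine hydrolase FP-Rh probe lowers polarization; 0% = enzyme with DMSO and 100% = wells lacking LYPLA2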
LYPLA2 ABPP: blocks human acyl-protein thioesterase 2 in gel ABPP; 150 tested, 30% active; inhibition, % at 20 µM; shares compounds with LYPLA2 counter; AID 652029; rhLYPLA2 in mouse brain proteome, gel ABPP FP-Rh;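 active means inhibition of LYPLA2 enzyme probe labeling above about 50%, limit read from the data; inactive means inhibition below that limit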;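 further: loss of FP-Rh probe labeling of the LYPLA2 gel band measured as band density; 0% = DMSO only control band and 100% = blank gel background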
Numbers without * were called inactive. The list is not random: actives were taken first. Their share in the collection is about 1.1%.

`CCN(CC)CCn1c(=N)n(CC(O)c2ccco2)c2ccccc21` (stereo not drawn) gave proCasp7 act 1.1, LYPLA2 counter 3.5, PREPL inhibitor 36.7, LYPLA1 counter -2.9 and proCasp3 act -4.3.
`Cc1ccc(S(=O)(=O)Nc2cccc(-n3cnnn3)c2)cc1C(=O)O` gave proCasp7 act 2.9, LYPLA2 counter 33.0*, PREPL inhibitor 1.6, LYPLA1 counter 1.1, proCasp3 act -0.3 and LYPLA2 confirm 1.0.
`CCCCC(C(=O)NC1CCCC1)N(C(=O)c1snc(C(N)=O)c1N)c1ccc(OCC)cc1` (stereo not drawn) gave proCasp7 act -3.8, LYPLA2 counter -3.6, PREPL inhibitor 10.8, LYPLA1 counter 1.7 and proCasp3 act 4.2.
For Cc1ccc(S(=O)(=O)Nc2ccc(Br)cc2C(NCC(=O)O)c2ccccc2)cc1 (stereo not drawn) the results were proCasp7 act 5.2, LYPLA2 counter 0.2, PREPL inhibitor 12.8, LYPLA1 counter -1.0 and proCasp3 act -3.3.
Screening O=[N+]([O-])c1cccnc1SCc1ccccc1 returned proCasp7 act 2.2, LYPLA2 counter 37.7*, PREPL inhibitor -0.8, LYPLA1 counter 1.1, proCasp3 act 6.4 and LYPLA2 confirm 48.7*.
Screening COc1ccc(C2=NOC(C(=O)Nc3cccc(O)c3)C2)cc1 (stereo not drawn) returned proCasp7 act 3.1, LYPLA2 counter -1.4, PREPL inhibitor 3.2, LYPLA1 counter -0.6 and proCasp3 act -7.7.
For CCc1nnc(NC(=O)c2ccc(COc3ccccc3C)o2)s1 the results were proCasp7 act -0.5, LYPLA2 counter 17.4, PREPL inhibitor -10.5, LYPLA1 counter 3.0 and proCasp3 act -9.9.
Screening CCOC(=O)N1CCC(NC(=O)c2cc3cc4cc(OC)ccc4nc3o2)CC1 returned proCasp7 act -0.8, LYPLA2 counter 35.0*, PREPL inhibitor 0.6, LYPLA1 counter 9.0, proCasp3 act -2.0 and LYPLA2 confirm 31.5*.
Screening CCCCOc1ccc(C(=O)OCC(=O)c2c(N)n(C)c(=O)n(C)c2=O)cc1 returned proCasp7 act 4.1, PREPL inhibitor 16.4 and proCasp3 act 10.9.
`COc1cc(/C=C(/C#N)c2ccc(F)cc2)ccc1Oc1ccc([N+](=O)[O-])cn1` gave proCasp7 act 9.7, LYPLA2 counter 46.5*, PREPL inhibitor 10.7, LYPLA1 counter -3.3, proCasp3 act -9.1, LYPLA2 confirm 51.2* and LYPLA2 ABPP 19.0.
Cc1cccc(-n2c(O)c(C=Nc3ccccc3-c3n[nH]c(=S)[nH]c3=O)c3ccccc3c2=O)n1 was read as proCasp7 act -10.2, LYPLA2 counter 2.6, PREPL inhibitor 14.6, LYPLA1 counter 0.9 and proCasp3 act -2.6.
`O=[N+]([O-])c1ccccc1/C=C\C=N\N1CCN(c2ccccc2)CC1` gave proCasp7 act -9.2, LYPLA2 counter 40.0*, PREPL inhibitor 18.0, LYPLA1 counter 9.5, proCasp3 act -2.1 and LYPLA2 confirm 36.1*.
`CCOC(=O)c1ccc(NC(=S)Nc2ccccc2N)cc1` gave proCasp7 act -10.6, LYPLA2 counter 3.3, PREPL inhibitor 2.5, LYPLA1 counter 1.5 and proCasp3 act -6.0.
Screening CCC(=O)NC(=S)Nc1ccc(NC(=O)c2ccccc2[N+](=O)[O-])cc1 returned proCasp7 act -8.7, LYPLA2 counter 14.4, PREPL inhibitor -1.5, LYPLA1 counter -0.3 and proCasp3 act -2.4.
`CN(Cc1nc(-c2ccc(Cl)cc2)no1)C(=O)c1ccc2c(c1)OCO2` gave proCasp7 act -3.6, LYPLA2 counter 33.8*, PREPL inhibitor 6.9, LYPLA1 counter 13.3, proCasp3 act 2.6 and LYPLA2 confirm 34.5*.
Cc1ccc(Oc2ccc3c(c2)C(=O)N(c2ccc(S(=O)(=O)Nc4nccs4)cc2)C3=O)cc1 was read as proCasp7 act 2.2, LYPLA2 counter 62.8*, PREPL inhibitor 20.3, LYPLA1 counter -4.9, proCasp3 act -3.0, LYPLA2 confirm 54.4* and LYPLA2 ABPP 53.0*.
Screening CCN1C(=O)CC(C(=O)Nc2ccc(F)cc2)SC1=Nc1ccc2c(c1)OCO2 (stereo not drawn) returned proCasp7 act 13.5, LYPLA2 counter 35.5*, PREPL inhibitor 14.0, LYPLA1 counter 2.1, proCasp3 act 2.1 and LYPLA2 confirm 3.3.
`O=C1NC(c2ccc(Cl)cc2)=COc2ccccc21` gave proCasp7 act 1.9, LYPLA2 counter 36.4*, PREPL inhibitor 0.6, LYPLA1 counter 2.0, proCasp3 act 8.9 and LYPLA2 confirm 29.5*.
`CO/N=C/c1ccc(N2CCN(C(=O)c3ccc(F)cc3)CC2)c([N+](=O)[O-])c1` gave proCasp7 act 8.5, LYPLA2 counter 48.0*, PREPL inhibitor -0.1, LYPLA1 counter 1.3, proCasp3 act -10.0 and LYPLA2 confirm 49.9*.
CCCCCCCN1C(Nc2ccccc2)=NC[C@@H]1C was read as proCasp7 act -15.7, LYPLA2 counter 9.1, PREPL inhibitor 4.6, LYPLA1 counter -1.4 and proCasp3 act -0.5.
COc1ccc(N2CCN(c3ncnc4c3nnn4Cc3ccccc3Cl)CC2)cc1 was read as proCasp7 act 8.9, LYPLA2 counter 35.2*, PREPL inhibitor 6.6, LYPLA1 counter 8.4, proCasp3 act 2.0 and LYPLA2 confirm 39.8*.
Screening CC(=O)c1ccc(N2CCN(C(=O)Nc3ccc(Cl)cc3)CC2)cc1 returned proCasp7 act 3.0, LYPLA2 counter 27.0*, PREPL inhibitor 17.1, LYPLA1 counter 13.6, proCasp3 act 15.3 and LYPLA2 confirm 18.2.
For CC(C)CN(C(=O)COC(=O)c1ccc2c(c1)OCO2)c1c(N)n(Cc2ccccc2)c(=O)[nH]c1=O the results were proCasp7 act -1.8, LYPLA2 counter 1.9, PREPL inhibitor 2.9, LYPLA1 counter 0.3 and proCasp3 act 7.7.
O=C(C1CCN(S(=O)(=O)c2cccnc2)CC1)N1CCN(c2ccc(Cl)cc2)CC1 was read as proCasp7 act 5.3, LYPLA2 counter 38.0*, PREPL inhibitor 6.2, LYPLA1 counter 3.3, proCasp3 act -0.7 and LYPLA2 confirm 41.8*.
CN(Cc1ccc(C(F)(F)F)cc1)C(=O)c1ccc(Oc2ccccc2)cc1 was read as proCasp7 act -13.1, LYPLA2 counter 28.9*, PREPL inhibitor 4.1, LYPLA1 counter 10.9, proCasp3 act 5.2 and LYPLA2 confirm 24.1.
For O=C(Cc1ccccc1)N/N=C/c1cc(Br)cc(Br)c1O the results were proCasp7 act 20.1, LYPLA2 counter 2.4, PREPL inhibitor 3.7, LYPLA1 counter -0.4 and proCasp3 act 2.9.
